Laboratory results as given in ChEMBL document CHEMBL1158546, “Discovery of novel and potent leukotriene B4 receptor antagonists. Part 1” (J Med Chem, 2010).
pIC50: −log10 of the molar value. In brackets after ≈: the same amount, converted by molar mass. Activity calls are given as the source filed them. No cut-off for these calls is given here.

Columns and labels:
[1] = molecular target: T1, Leukotriene B4 receptor 1 (Homo sapiens, UniProt Q15722); assay: Antagonist activity at BLT1 receptor expressed in human HL60 cells assessed as inhibition of LTB4-stimulated calcium flux after 30 mins; type: functional, cell-based, HL-60; details: read-out: IC50
In short: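 HL-60 cells grown in RPMI-1640 with 20% FBS were plated at 2.0 × 10^5 cells/ml with 1 μM retinoic acid. They were dye-loaded in HBSS/20 mM HEPES/5 mM probenecid (0.05% BSA in the replacement buffer) for 1 h at 37 C. Compound (5 × 10^-11 to 3 × 10^-6 M final) was added for 30 min at room temperature, then 0.5 μM LTB4. Fluorescence was read every 1.5 s for 100 s and peak increase scored as % inhibition versus DMSO control.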

[2] = molecular target: T1, Leukotriene B4 receptor 1; assay: Antagonist activity at FLAG-tagged human BLT1 receptor expressed in HEK293 cells assessed as inhibition of LTB4-stimulated calcium mobilization preincubated for 10 mins before LTB4 challenge; type: functional, cell-based
[3] = molecular target: T2, Leukotriene B4 receptor 2 (Homo sapiens, UniProt Q9NPC1); assay: Antagonist activity at FLAG-tagged human BLT2 receptor expressed in HEK293 cells assessed as inhibition of LTB4-stimulated calcium mobilization preincubated for 10 mins before LTB4 challenge; type: functional, cell-based
T2 sequence (Q9NPC1 whole entry): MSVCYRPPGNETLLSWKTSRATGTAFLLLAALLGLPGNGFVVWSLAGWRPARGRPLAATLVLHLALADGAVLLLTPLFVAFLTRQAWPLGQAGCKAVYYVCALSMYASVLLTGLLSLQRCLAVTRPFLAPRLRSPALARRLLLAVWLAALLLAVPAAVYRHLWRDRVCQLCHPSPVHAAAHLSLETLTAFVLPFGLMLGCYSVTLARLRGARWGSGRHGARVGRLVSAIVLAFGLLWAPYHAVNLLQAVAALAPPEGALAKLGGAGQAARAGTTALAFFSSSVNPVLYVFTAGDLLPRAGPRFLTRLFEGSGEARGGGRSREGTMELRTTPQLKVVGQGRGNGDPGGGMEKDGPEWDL

[4] = Lipophilicity, log D of compound at pH 7.4; details: buffer
[5] = Solubility of compound in small intestinal contents in the fed state at pH 5; type: ADME
In short: (§1)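 Solubility measured in simulated intestinal fluid at pH 5.0 (fed) or pH 6.5 (fasted), reported in μg/mL.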

[6] = Solubility of compound in small intestinal contents in the fasted state at pH 6.5; type: ADME; in short: as §1
[7] = molecular target: T3, Voltage-gated inwardly rectifying potassium channel KCNH2 (Homo sapiens, UniProt Q12809); assay: Inhibition of human ERG expressed in CHO cells assessed as reduction of current amplitude
[8] = molecular target: T3, Voltage-gated inwardly rectifying potassium channel KCNH2; assay: Inhibition of human ERG expressed in CHO cells at 3 uM assessed as reduction of current amplitude
Cytochrome P450 1A2 = molecular target: T4, Cytochrome P450 1A2 (Homo sapiens, UniProt P05177); assay: Inhibition of CYP1A2 by fluorescence method; type: ADME
T4 sequence (P05177 whole entry): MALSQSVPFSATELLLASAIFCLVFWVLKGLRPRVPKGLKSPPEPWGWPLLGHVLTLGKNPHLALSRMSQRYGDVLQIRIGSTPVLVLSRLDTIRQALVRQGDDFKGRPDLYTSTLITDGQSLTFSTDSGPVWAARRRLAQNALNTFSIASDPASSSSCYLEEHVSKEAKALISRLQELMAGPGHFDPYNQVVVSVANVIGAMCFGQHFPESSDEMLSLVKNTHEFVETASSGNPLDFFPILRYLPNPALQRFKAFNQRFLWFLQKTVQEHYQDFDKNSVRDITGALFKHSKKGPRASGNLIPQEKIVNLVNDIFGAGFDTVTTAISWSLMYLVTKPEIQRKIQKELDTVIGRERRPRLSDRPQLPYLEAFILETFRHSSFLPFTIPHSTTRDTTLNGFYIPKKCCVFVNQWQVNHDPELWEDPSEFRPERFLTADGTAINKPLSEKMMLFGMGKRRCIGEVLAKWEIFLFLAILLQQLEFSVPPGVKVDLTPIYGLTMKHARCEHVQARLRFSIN
In short: (§2)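 Cytochrome P450 high-throughput panel (1A2, 2D6, 2C9, 2C19, 3A4) using fluorogenic substrates; IC50 reported.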

Cytochrome P450 2D6 = Cytochrome P450 2D6 (Homo sapiens, UniProt P10635); assay: Inhibition of CYP2D6 fluorescence method; type: ADME
In short: (§3)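 High-throughput CYP panel covering 1A2, 2D6, 2C9, 2C19 and 3A4, using fluorogenic substrates. IC50 was determined in μM.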

Cytochrome P450 2C19 = Cytochrome P450 2C19 (Homo sapiens, UniProt P33261); assay: Inhibition of CYP2C19 fluorescence method; type: ADME; in short: as §2
Cytochrome P450 3A4 = Cytochrome P450 3A4 (Homo sapiens, UniProt P08684); assay: Inhibition of CYP3A4 fluorescence method; type: ADME; in short: as §3
Cytochrome P450 2C9 [9] = molecular target: T5, Cytochrome P450 2C9 (Homo sapiens, UniProt P11712); assay: Inhibition of CYP2C9 fluorescence method; type: ADME
Cytochrome P450 2C9 [10] = molecular target: T5, Cytochrome P450 2C9; assay: Inhibition of CYP2C9 by LC/MS method; type: ADME
Neutrophil = assay: Inhibition of LTB4-stimulated human neutrophils migration after 30 mins by using CyQuant GR fluorescent dye; type: functional, cell-based; details: Homo sapiens, Neutrophil, 0.5 h; read-out: IC50
In short: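 Human blood neutrophils (95-97% pure, isolated over Lympholyte-poly) at 5 × 10^6 cells/mL were preincubated with compound (3 × 10^-12 to 1 × 10^-6 M final) for 30 min at 37 C. Migration toward 100 ng/mL LTB4 across a polycarbonate membrane ran 90 min at 37 C. Migrated cells were lysed with CyQuant GR and read at 480/520 nm. IC50 was taken from a sigmoidal fit of % inhibition.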

[11] = Half life in Sprague-Dawley rat at 10 mg/kg, po; type: ADME, organism-based; design: dose 10 mg/kg, route oral; details: in vivo
In short: (§4)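 Rat single-dose PK, n = 3, with oral dosing at 10 mg/kg and intravenous dosing at 2.5 or 5 mg/kg.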

[12] = Cmax in Sprague-Dawley rat at 10 mg/kg, po; type: ADME, organism-based; design: dose 10 mg/kg, route oral; details: in vivo; in short: as §4
[13] = Tmax in Sprague-Dawley rat at 10 mg/kg, po; type: ADME, organism-based; design: dose 10 mg/kg, route oral; details: in vivo; in short: as §4
[14] = Oral bioavailability in Sprague-Dawley rat at 10 mg/kg, po; type: ADME, organism-based; details: in vivo; in short: as §4
[15] = Half life in Sprague-Dawley rat at 2.5 mg/kg, iv; type: ADME, organism-based; design: dose 2.5 mg/kg, route intravenous; details: in vivo
[16] = Volume of distribution at steady state in Sprague-Dawley rat at 2.5 mg/kg, iv; type: ADME, organism-based; design: dose 2.5 mg/kg, route intravenous; details: in vivo, read-out: Vdss
[17] = Clearance in Sprague-Dawley rat at 2.5 mg/kg, iv; type: ADME, organism-based; design: dose 2.5 mg/kg, route intravenous; details: in vivo
Cavia porcellus = assay: Antiinflammatory activity against LTB4-evoked eosinophilic pulmonary inflammation in Hartley guinea pig at 10 mg/kg, po after 1 hr treated before LTB4 challenge; type: functional, organism-based; design: dose 10 mg/kg
In short: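 Male Hartley guinea pigs (250-350 g) were dosed orally with 10 mg/kg in 2% Klucel LF/0.1% Tween-80. One hour later they were exposed to 10 μg/mL LTB4 aerosol for 20 min. BAL (3 × 5 mL HBSS) was done 2 h after challenge under pentobarbital. Cells were counted, and differentials of at least 300 cells were taken on Wright-stained cytospins. Analysis by two-way ANOVA/Bonferroni; 4-20 animals per group.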

Cynomolgus monkey = assay: Antiinflammatory activity against ascaris suum antigen-evoked increase in neutrophils at bronchoalveolar lavage in cynomolgus monkey at 10 mg/kg, po after 1 hr treated before LTB4 challenge; type: functional, organism-based; design: dose 10 mg/kg; details: Macaca fascicularis, in the assay text read “before Ascaris suum antigen challenge” for “before LTB4 challenge”
In short: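 Male cynomolgus monkeys (4-10 kg) naturally hypersensitive to Ascaris suum had baseline BAL 24 h before challenge. They were dosed orally with 10 mg/kg in 15% Labrasol in PEG. One hour later, under ketamine/xylazine, they received antigen aerosol for 90 s by endotracheal tube. BAL neutrophil percentage came from 300-cell LeukoStat differentials, with hemocytometer totals. Analysis by two-way ANOVA/Bonferroni; 3-21 animals per group.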

[18] = Half life in Sprague-Dawley rat at 5 mg/kg, iv; type: ADME, organism-based; design: dose 5 mg/kg, route intravenous; details: in vivo; in short: as §4
[19] = Volume of distribution at steady state in Sprague-Dawley rat at 5 mg/kg, iv; type: ADME, organism-based; design: dose 5 mg/kg, route intravenous; details: in vivo, read-out: Vdss; in short: as §4
[20] = Clearance in Sprague-Dawley rat at 5 mg/kg, iv; type: ADME, organism-based; design: dose 5 mg/kg, route intravenous; details: in vivo; in short: as §4

T5 sequence (P11712 whole entry): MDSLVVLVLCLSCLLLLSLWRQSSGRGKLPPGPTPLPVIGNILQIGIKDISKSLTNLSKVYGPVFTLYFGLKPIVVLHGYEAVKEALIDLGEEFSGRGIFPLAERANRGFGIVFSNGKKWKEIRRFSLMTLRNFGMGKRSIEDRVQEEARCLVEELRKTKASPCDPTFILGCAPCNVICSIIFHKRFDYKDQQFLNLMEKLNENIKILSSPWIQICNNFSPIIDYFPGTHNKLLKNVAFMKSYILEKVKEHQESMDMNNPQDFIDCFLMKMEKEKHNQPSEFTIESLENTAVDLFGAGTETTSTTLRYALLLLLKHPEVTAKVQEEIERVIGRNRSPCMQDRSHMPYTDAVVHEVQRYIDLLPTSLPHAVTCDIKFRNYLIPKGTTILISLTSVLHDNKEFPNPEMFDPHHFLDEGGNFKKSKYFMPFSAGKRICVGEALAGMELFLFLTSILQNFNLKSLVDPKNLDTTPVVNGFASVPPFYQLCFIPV
Chain of Cytochrome P450 2C19 (P33261 whole entry): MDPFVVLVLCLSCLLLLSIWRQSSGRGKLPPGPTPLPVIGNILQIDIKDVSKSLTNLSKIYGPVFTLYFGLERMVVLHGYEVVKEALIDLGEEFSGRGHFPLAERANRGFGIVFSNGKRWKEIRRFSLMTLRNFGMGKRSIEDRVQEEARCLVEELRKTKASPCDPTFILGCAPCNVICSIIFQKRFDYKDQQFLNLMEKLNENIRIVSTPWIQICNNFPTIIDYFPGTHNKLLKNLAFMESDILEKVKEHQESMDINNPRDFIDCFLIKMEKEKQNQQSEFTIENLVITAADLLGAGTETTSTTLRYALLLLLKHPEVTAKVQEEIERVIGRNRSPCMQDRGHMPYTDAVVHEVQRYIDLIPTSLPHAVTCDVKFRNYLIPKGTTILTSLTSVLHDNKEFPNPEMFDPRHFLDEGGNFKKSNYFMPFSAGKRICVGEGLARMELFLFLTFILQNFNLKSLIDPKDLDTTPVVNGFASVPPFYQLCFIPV
T1 sequence (Q15722 whole entry): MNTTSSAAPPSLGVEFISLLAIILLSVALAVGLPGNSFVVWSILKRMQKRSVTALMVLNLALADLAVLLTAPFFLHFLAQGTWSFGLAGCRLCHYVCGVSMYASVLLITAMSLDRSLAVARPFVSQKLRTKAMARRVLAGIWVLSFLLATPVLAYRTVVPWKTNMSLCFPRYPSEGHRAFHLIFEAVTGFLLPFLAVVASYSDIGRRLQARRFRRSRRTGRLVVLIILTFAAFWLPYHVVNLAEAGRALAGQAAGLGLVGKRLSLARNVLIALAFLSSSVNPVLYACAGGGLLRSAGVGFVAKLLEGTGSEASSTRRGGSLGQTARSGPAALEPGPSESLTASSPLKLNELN
T3 sequence (Q12809 whole entry): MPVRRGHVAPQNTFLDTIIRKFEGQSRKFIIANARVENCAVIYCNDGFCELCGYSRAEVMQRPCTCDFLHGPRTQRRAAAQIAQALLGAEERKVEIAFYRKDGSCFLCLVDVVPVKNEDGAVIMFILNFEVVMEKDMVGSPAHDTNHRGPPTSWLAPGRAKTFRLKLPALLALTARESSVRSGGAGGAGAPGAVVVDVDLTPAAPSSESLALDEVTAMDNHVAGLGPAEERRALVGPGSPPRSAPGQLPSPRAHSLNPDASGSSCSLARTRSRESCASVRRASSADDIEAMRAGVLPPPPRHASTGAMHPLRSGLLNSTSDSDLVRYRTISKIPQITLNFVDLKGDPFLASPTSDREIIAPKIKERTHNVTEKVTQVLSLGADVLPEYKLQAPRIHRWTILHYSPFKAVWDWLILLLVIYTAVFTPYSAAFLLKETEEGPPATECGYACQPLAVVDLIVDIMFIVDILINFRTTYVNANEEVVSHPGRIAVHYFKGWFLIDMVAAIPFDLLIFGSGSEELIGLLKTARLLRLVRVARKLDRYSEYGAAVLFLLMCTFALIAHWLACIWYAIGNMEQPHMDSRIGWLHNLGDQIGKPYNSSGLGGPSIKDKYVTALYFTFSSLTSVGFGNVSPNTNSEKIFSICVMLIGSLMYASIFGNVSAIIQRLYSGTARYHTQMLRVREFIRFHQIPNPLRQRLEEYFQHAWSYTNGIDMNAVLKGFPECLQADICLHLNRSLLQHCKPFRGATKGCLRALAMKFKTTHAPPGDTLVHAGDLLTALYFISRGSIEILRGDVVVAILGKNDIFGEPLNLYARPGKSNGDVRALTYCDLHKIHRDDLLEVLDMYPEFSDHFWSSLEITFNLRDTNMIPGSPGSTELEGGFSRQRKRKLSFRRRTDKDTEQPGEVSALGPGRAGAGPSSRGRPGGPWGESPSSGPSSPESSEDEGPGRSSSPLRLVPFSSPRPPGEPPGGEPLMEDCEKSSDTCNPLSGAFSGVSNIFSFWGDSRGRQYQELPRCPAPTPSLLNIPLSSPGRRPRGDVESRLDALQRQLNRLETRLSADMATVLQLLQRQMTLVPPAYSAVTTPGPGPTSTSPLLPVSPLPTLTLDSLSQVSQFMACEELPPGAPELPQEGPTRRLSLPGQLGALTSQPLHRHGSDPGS
Chain of Cytochrome P450 2D6 (P10635 whole entry): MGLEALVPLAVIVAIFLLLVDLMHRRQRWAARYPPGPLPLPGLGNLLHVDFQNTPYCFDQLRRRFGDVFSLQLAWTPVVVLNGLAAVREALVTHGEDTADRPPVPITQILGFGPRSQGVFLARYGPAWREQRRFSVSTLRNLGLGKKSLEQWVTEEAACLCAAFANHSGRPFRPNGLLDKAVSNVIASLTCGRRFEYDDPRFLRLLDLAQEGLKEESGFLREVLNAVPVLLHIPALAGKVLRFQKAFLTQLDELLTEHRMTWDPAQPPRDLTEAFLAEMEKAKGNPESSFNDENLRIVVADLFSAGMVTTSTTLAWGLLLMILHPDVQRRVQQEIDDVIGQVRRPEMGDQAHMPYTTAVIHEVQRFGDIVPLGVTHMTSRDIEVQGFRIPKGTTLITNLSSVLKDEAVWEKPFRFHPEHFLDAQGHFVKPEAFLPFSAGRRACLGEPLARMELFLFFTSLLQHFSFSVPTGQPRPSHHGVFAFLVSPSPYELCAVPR
Chain of Cytochrome P450 3A4 (P08684 whole entry): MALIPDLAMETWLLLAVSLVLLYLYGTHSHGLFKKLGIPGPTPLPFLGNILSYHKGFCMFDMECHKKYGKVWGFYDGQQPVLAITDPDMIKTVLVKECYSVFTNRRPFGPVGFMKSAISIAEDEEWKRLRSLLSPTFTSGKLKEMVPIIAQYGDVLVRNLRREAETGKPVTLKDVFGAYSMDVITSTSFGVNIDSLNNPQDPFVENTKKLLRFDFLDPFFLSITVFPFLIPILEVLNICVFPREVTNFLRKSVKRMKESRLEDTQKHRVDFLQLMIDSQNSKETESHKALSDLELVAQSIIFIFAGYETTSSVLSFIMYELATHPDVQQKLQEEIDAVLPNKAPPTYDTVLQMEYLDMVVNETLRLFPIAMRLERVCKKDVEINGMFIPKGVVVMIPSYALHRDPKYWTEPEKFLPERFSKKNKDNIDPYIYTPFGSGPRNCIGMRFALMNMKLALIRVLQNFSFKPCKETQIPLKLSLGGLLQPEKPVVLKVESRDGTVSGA

Compound | pIC50 [1] | solubility [5] | solubility [6] | pIC50 (Cytochrome P450 1A2) | pIC50 (Cytochrome P450 2D6) | pIC50 (Cytochrome P450 2C19) | pIC50 (Cytochrome P450 3A4) | pIC50 (Cytochrome P450 2C9 [9]) | pIC50 (Neutrophil) | INH [8] | further results
O=C(O)CCCOc1cccc(CCCCCCOc2cc(-c3ccncc3)cc(-c3cccc(F)c3)c2)c1CCC(=O)O | 9.74 | – | – | – | – | – | – | – | 9.70 | – | –
O=C(O)CCCOc1cccc(CCCCCCOc2cc(-c3ccc(F)cc3)cc(-c3ccc(F)cc3)c2)c1CCC(=O)O | 8.07 | – | – | – | – | – | – | – | – | – | –
O=C(O)CCCOc1cccc(CCCCCCOc2cc(-c3ccccc3)cc(-c3ccccc3)n2)c1CCC(=O)O | 9.32 | 27.7 µg/mL (≈ 47.6 µM) | 16.5 µg/mL (≈ 28.4 µM) | < 5.12 | < 5.12 | < 5.12 | < 5.12 | < 4.90 | 8.74 | Not Active | pIC50 [2]: 6.69; pIC50 [3]: 5.51; pIC50 [7]: < 5.52; half-life [11]: 2.9 h; Cmax [12]: 2110 nM; Tmax [13]: 2.3 h; bioavailability [14]: 28%; half-life [15]: 2.1 h; Vd [16]: 0.3 L/kg; clearance [17]: 7.53 mL/min/kg; Activity (Cavia porcellus): Active; Activity (Cynomolgus monkey): Active
O=C(O)CCCOc1cccc(CCCCCCOc2cc(-c3ccncc3)cc(-c3ccncc3)c2)c1CCC(=O)O | 10.15 | 61 µg/mL (≈ 105 µM) | 22.7 µg/mL (≈ 39 µM) | < 5.12 | < 5.12 | < 5.12 | < 5.12 | 6.47 | – | Not Active | pIC50 [2]: 7.15; pIC50 [3]: 6.84; logD [4]: 1.78; pIC50 (Cytochrome P450 2C9 [10]): 6.05; half-life [11]: 4.52 h; Cmax [12]: 310 nM; Tmax [13]: 5 h; bioavailability [14]: 10%; half-life [18]: 4.52 h; Vd [19]: 1.55 L/kg; clearance [20]: 28.1 mL/min/kg
O=C(O)CCCOc1cccc(CCCCCCOc2cc(-c3cncnc3)cc(-c3ccc4c(c3)OCO4)c2)c1CCC(=O)O | 9.42 | – | – | – | – | – | – | – | 9.70 | – | –

Further compounds by rising pIC50 [1], results first:

pIC50 [1] | solubility [5] | solubility [6] | pIC50 (Cytochrome P450 1A2) | pIC50 (Cytochrome P450 2D6) | pIC50 (Cytochrome P450 2C19) | pIC50 (Cytochrome P450 3A4) | pIC50 (Cytochrome P450 2C9 [9]) | pIC50 (Neutrophil) | Compound | INH [8] | further results
6.85 | – | – | – | – | – | – | – | – | O=C(O)CCCOc1cccc(CCCCCCOc2cc(-c3ccc4c(c3)OCCO4)cc(-c3ccc4c(c3)OCCO4)c2)c1CCC(=O)O | – | –
7.51 | – | – | – | – | – | – | – | – | COc1ccc(-c2cc(OCCCCCCc3cccc(OCCCC(=O)O)c3CCC(=O)O)cc(-c3ccc(OC)cc3)c2)cc1 | – | –
8.27 | – | – | – | – | – | – | – | – | O=C(O)CCCOc1cccc(CCCCCCOc2cc(-c3ccc4c(c3)OCO4)cc(-c3ccc4c(c3)OCO4)c2)c1CCC(=O)O | – | –
9.21 | 38.1 µg/mL (≈ 59.3 µM) | 27.1 µg/mL (≈ 42.2 µM) | < 5.12 | < 5.12 | < 5.12 | < 5.12 | 5.12 | 8.12 | O=C(O)CCCOc1cccc(CCCCCCOc2cc(-c3ccc4c(c3)OCO4)cc(-c3ccccc3F)c2)c1CCC(=O)O | Not Active | logD [4]: 2.44
9.24 | – | – | – | – | – | – | – | – | O=C(O)CCCOc1cccc(CCCCCCOc2cc(-c3ccsc3)cc(-c3ccsc3)c2)c1CCC(=O)O | – | –
9.68 | 338 µg/mL (≈ 582 µM) | 27.3 µg/mL (≈ 47 µM) | < 5.12 | < 5.12 | < 5.12 | < 5.12 | < 4.30 | – | O=C(O)CCCOc1cccc(CCCCCCOc2cc(-c3ccccc3)cc(-c3ccccc3)c2)c1CCC(=O)O | Not Active | pIC50 [2]: 7.41; pIC50 [3]: 6.20; logD [4]: 0.7; pIC50 [7]: < 5.52; pIC50 (Cytochrome P450 2C9 [10]): < 4.90
